Test results as given in ChEMBL document CHEMBL5260806, “Hydrogen peroxide activated quinone methide precursors with enhanced DNA cross-linking capability and cytotoxicity towards cancer cells” (Eur J Med Chem, 2017).
The source made the active and inactive calls. The calls are words filed in the database; no cut-off is given here.

Columns and labels:
[1] = system: OVCAR-5; assay: Anticancer activity against human OVCAR-5 cells assessed as cell growth inhibition at 10 uM incubated for 48 hrs by sulforhodamine B assay; assay type: functional; conditions: read-out: GI
Outline: (§1)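 NCI DTP 60-cell-line screen run at National Cancer Institute. Cells grown in RPMI 1640 with 5% fetal bovine serum and 2 mM L-glutamine, seeded at 5,000–40,000 cells/well depending on doubling time. Single-dose screen at 10 µM gives growth percentage; dose-response series gives GI50.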

[2] = system: UO-31; assay: Anticancer activity against human UO-31 cells assessed inhibition of cell growth after 48 hrs by CellTiter-Glo luminescent assay; assay type: functional, cell-based; conditions: UO-31, 48 h
Outline: (§2)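 Renal lines grown in RPMI 1640 with 5% FBS and 2 mM L-glutamine, seeded into 384-well plates at 5,000–10,000 cells/well, held 2–3 h at 37 °C, 5% CO2. DMSO stocks (20 mM) serially halved ten times and added at 1:100. Cells exposed 48 h at 37 °C; CellTiter-Glo added, 10 min at room temperature, luminescence read.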

[3] = system: NCI-H226; assay: Anticancer activity against human NCI-H226 cells assessed as cell growth inhibition incubated for 48 hrs by sulforhodamine B assay; assay type: functional; outline: as §1
[4] = system: U-251; assay: Anticancer activity against human U-251 cells assessed as cell growth inhibition incubated for 48 hrs by sulforhodamine B assay; assay type: functional
[5] = system: MCF7; assay: Anticancer activity against human MCF7 cells assessed as cell growth inhibition at 10 uM incubated for 48 hrs by sulforhodamine B assay; assay type: functional; conditions: read-out: GI; outline: as §1
[6] = system: A498; assay: Anticancer activity against human A498 cells assessed as cell growth inhibition at 10 uM incubated for 48 hrs by sulforhodamine B assay; assay type: functional; conditions: read-out: GI
Outline: (§3)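 NCI-60 screen: cell lines grown in RPMI 1640 with 5% FBS and 2 mM L-glutamine, plated in 96-well plates at 5,000–40,000 cells/well depending on doubling time. Each line has one single-dose arm at 10 µM and one dose-response arm giving GI50.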

[7] = system: IGROV-1; assay: Anticancer activity against human IGROV-1 cells assessed as cell growth inhibition incubated for 48 hrs by sulforhodamine B assay; assay type: functional; outline: as §3
[8] = system: K562; assay: Anticancer activity against human K562 cells assessed as cell growth inhibition incubated for 48 hrs by sulforhodamine B assay; assay type: functional; outline: as §3
[9] = system: LOX IMVI; assay: Anticancer activity against human LOX IMVI cells assessed as cell growth inhibition at 10 uM incubated for 48 hrs by sulforhodamine B assay; assay type: functional; conditions: read-out: GI; outline: as §3
[10] = system: SNB-75; assay: Anticancer activity against human SNB-75 cells assessed as cell growth inhibition incubated for 48 hrs by sulforhodamine B assay; assay type: functional
[11] = system: COLO 205; assay: Anticancer activity against human COLO 205 cells assessed as cell growth inhibition incubated for 48 hrs by sulforhodamine B assay; assay type: functional; outline: as §3
[12] = system: MDA-MB-231; assay: Anticancer activity against human MDA-MB-231 cells assessed as cell growth inhibition at 10 uM incubated for 48 hrs by sulforhodamine B assay; assay type: functional; conditions: read-out: GI; outline: as §1
[13] = system: SF-539; assay: Anticancer activity against human SF-539 cells assessed as cell growth inhibition incubated for 48 hrs by sulforhodamine B assay; assay type: functional; outline: as §1
[14] = system: EKVX; assay: Anticancer activity against human EKVX cells assessed as cell growth inhibition at 10 uM incubated for 48 hrs by sulforhodamine B assay; assay type: functional; conditions: read-out: GI; outline: as §3
[15] = system: M14; assay: Anticancer activity against human M14 cells assessed as cell growth inhibition incubated for 48 hrs by sulforhodamine B assay; assay type: functional; outline: as §3
[16] = system: HCT-116; assay: Anticancer activity against human HCT-116 cells assessed as cell growth inhibition at 10 uM incubated for 48 hrs by sulforhodamine B assay; assay type: functional; conditions: read-out: GI; outline: as §3
[17] = system: HT-29; assay: Anticancer activity against human HT-29 cells assessed as cell growth inhibition at 10 uM incubated for 48 hrs by sulforhodamine B assay; assay type: functional; conditions: read-out: GI; outline: as §3
[18] = system: SF-295; assay: Anticancer activity against human SF-295 cells assessed as cell growth inhibition at 10 uM incubated for 48 hrs by sulforhodamine B assay; assay type: functional; conditions: read-out: GI; outline: as §1
[19] = system: DNA; assay: Induction of [32P]-labeled 49-mer oligonucleotide duplex DNA 25 (unknown origin) interstrand cross-linking at 2 mM for 48 hrs in presence of 2mM H2O2 by PAGE; assay type: functional
[20] = system: MDA-MB-468; assay: Anticancer activity against human MDA-MB-468 cells assessed inhibition of cell growth after 48 hrs by CellTiter-Glo luminescent assay; assay type: functional, cell-based; conditions: MDA-MB-468, 48 h
Outline: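 Cells grown in RPMI 1640 with 5% fetal bovine serum and 2 mM L-glutamine, seeded at 5,000–10,000 cells/well in 384-well plates, preincubated 2–3 h at 37°C, 5% CO2. DMSO stocks (20 mM) serially diluted 2-fold ten times, then added at 1:100. Exposure 48 h at 37°C. Viability read by CellTiter-Glo luminescence after 10 min at room temperature; IC50 derived.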

[21] = system: SW-620; assay: Anticancer activity against human SW620 cells assessed as cell growth inhibition at 10 uM incubated for 48 hrs by sulforhodamine B assay; assay type: functional; conditions: read-out: GI
[22] = system: SN12C; assay: Anticancer activity against human SN12C cells assessed as cell growth inhibition at 10 uM incubated for 48 hrs by sulforhodamine B assay; assay type: functional; conditions: read-out: GI
[23] = system: NCI-H522; assay: Anticancer activity against human NCI-H522 cells assessed as cell growth inhibition incubated for 48 hrs by sulforhodamine B assay; assay type: functional; outline: as §1
[24] = system: HT-29; assay: Anticancer activity against human HT-29 cells assessed as cell growth inhibition incubated for 48 hrs by sulforhodamine B assay; assay type: functional; outline: as §3
[25] = system: KM12; assay: Anticancer activity against human KM12 cells assessed as cell growth inhibition incubated for 48 hrs by sulforhodamine B assay; assay type: functional; outline: as §3
[26] = system: SK-MEL-5; assay: Anticancer activity against human SK-MEL-5 cells assessed as cell growth inhibition incubated for 48 hrs by sulforhodamine B assay; assay type: functional; outline: as §1
[27] = system: OVCAR-3; assay: Anticancer activity against human OVCAR-3 cells assessed as cell growth inhibition incubated for 48 hrs by sulforhodamine B assay; assay type: functional; outline: as §1
[28] = system: NCI-H23; assay: Anticancer activity against human NCI-H23 cells assessed as cell growth inhibition at 10 uM incubated for 48 hrs by sulforhodamine B assay; assay type: functional; conditions: read-out: GI; outline: as §1
[29] = system: TK-10; assay: Anticancer activity against human TK-10 cells assessed inhibition of cell growth after 48 hrs by CellTiter-Glo luminescent assay; assay type: functional, cell-based; conditions: TK-10, 48 h; outline: as §2
[30] = system: TK-10; assay: Anticancer activity against human TK-10 cells assessed as cell growth inhibition incubated for 48 hrs by sulforhodamine B assay; assay type: functional
[31] = system: NCI-H322M; assay: Anticancer activity against human NCI-H322M cells assessed as cell growth inhibition incubated for 48 hrs by sulforhodamine B assay; assay type: functional; outline: as §1
[32] = system: HCT-116; assay: Anticancer activity against human HCT-116 cells assessed as cell growth inhibition incubated for 48 hrs by sulforhodamine B assay; assay type: functional; outline: as §3
[33] = system: CLL cell; assay: Induction of DNA damage in chronic lymphocytic leukemia patient lymphocytes assessed as gamma-H2Ax phosphorylation at Ser139 residue at 10 uM after 24 hrs by FITC-staining based flow cytometry; assay type: functional; conditions: Homo sapiens
Outline: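 Patient CLL lymphocytes, Ficoll-hypaque isolated, in RPMI with 10% autologous plasma, untreated or exposed to 10 µM for 24 h. Cells washed in PBS, fixed in ice-cold 70% ethanol and held at −20 °C. Then permeabilised, stained with FITC anti-H2AX Ser139 antibody and read by flow cytometry.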

[34] = system: MOLT-4; assay: Anticancer activity against human MOLT-4 cells assessed as cell growth inhibition incubated for 48 hrs by sulforhodamine B assay; assay type: functional; outline: as §1

COc1cc(CBr)c(B2OC(C)(C)C(C)(C)O2)c(CBr)c1
inhibition of growth at 10 µM [1]: < 50%
IC50 [2]: 10.8 µM
GI50 [3]: 2000 nM
GI50 [4]: 2000 nM
inhibition of growth at 10 µM [5]: < 50%
inhibition of growth at 10 µM [6]: < 50%
GI50 [7]: 2000 nM
GI50 [8]: 2000 nM
inhibition of growth at 10 µM [9]: < 50%
GI50 [10]: 2000 nM
GI50 [11]: 2000 nM
inhibition of growth at 10 µM [12]: < 50%
GI50 [13]: 2000 nM
inhibition of growth at 10 µM [14]: < 50%
GI50 [15]: 2000 nM
inhibition of growth at 10 µM [16]: < 50%
inhibition of growth at 10 µM [17]: < 50%
inhibition of growth at 10 µM [18]: < 50%
Activity [19]: 36%
IC50 [20]: 9 µM
inhibition of growth at 10 µM [21]: < 50%
inhibition of growth at 10 µM [22]: < 50%
GI50 [23]: 2000 nM
GI50 [24]: 2000 nM
GI50 [25]: 2000 nM
GI50 [26]: 2000 nM
GI50 [27]: 2000 nM
inhibition of growth at 10 µM [28]: < 50%
IC50 [29]: 16.2 µM
GI50 [30]: 2000 nM
GI50 [31]: 2000 nM
GI50 [32]: 2000 nM
Activity [33]: Active
GI50 [34]: 2000 nM
